Converted amounts (≈) assume the structure as drawn.
Key:
Assay type in all cases: functional
[1] = system: Staphylococcus aureus; experiment: Antibacterial activity against methicillin-resistant Staphylococcus aureus ATCC 43300 after 24 hrs; conditions: ATCC 43300, 24 h
Method in brief: (§1)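 Compounds were dissolved in dimethylformamide/propyleneglycol (0.5:9.5) and serially diluted twofold in Mueller–Hinton broth at pH 7.4, from 100 down to 0.78. Inocula came from 24 h broth cultures grown at 37 °C, with a final inoculum of 10⁵ CFU/ml. Tubes were incubated for 24 h at 37 °C alongside inoculated-broth and solvent controls. The MIC was read as the last tube showing no growth.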

[2] = system: Staphylococcus aureus; experiment: Antibacterial activity against methicillin-resistant Staphylococcus aureus isolate after 24 hrs; method in brief: as §1
[3] = system: Staphylococcus aureus; experiment: Antibacterial activity against Staphylococcus aureus ATCC 25923 after 24 hrs; conditions: ATCC 25923, 24 h; method in brief: as §1
[4] = system: Escherichia coli; experiment: Antibacterial activity against Escherichia coli ATCC 23556 after 24 hrs; conditions: ATCC 23556, 24 h
Method in brief: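 Twofold serial broth dilution in Mueller–Hinton broth, pH 7.4; compounds dissolved in dimethylformamide/propyleneglycol (0.5:9.5), diluted in medium from 100 down to 0.78 (100, 50, 25, 12.5, 6.25, 3.12, 1.56, 0.78). Inoculum 10⁵ CFU/ml from 24 h broth cultures. Incubated 24 h at 37 °C; MIC taken as last tube without growth. Inoculated broth-only tubes as controls.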

[5] = system: Candida albicans; experiment: Antifungal activity against Candida albicans ATCC 10145 after 48 hrs; conditions: ATCC 10145, 48 h
Method in brief: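 Yeast maintained in Sabouraud dextrose broth, 24 h at 25 °C; testing by twofold serial dilution in Sabouraud dextrose broth, pH 7.4, final inoculum 10⁴ CFU/ml. Compounds in dimethylformamide/propyleneglycol (0.5:9.5), diluted in medium from 100 to 0.78 (100, 50, 25, 12.5, 6.25, 3.12, 1.56, 0.78).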

## O=C(CN1C(=O)S/C(=C/c2sc(Cl)nc2Cl)C1=O)c1ccc(Cl)cc1Cl
[1]
  MIC: 12.5 µg/mL (≈ 26.7 µM)
[2]
  MIC: 12.5 µg/mL (≈ 26.7 µM)
[3]
  MIC: 12.5 µg/mL (≈ 26.7 µM)
[4]
  MIC: 25 µg/mL (≈ 53.4 µM)
[5]
  MIC: 12.5 µg/mL (≈ 26.7 µM)

## O=C(CN1C(=O)S/C(=C\c2sc(Cl)nc2Cl)C1=O)c1ccc(F)cc1
[1]
  MIC: 6.25 µg/mL (≈ 15 µM)
[2]
  MIC: 6.25 µg/mL (≈ 15 µM)
[3]
  MIC: 6.25 µg/mL (≈ 15 µM)
[4]
  MIC: 6.25 µg/mL (≈ 15 µM)
[5]
  MIC: 12.5 µg/mL (≈ 30 µM)

## Clc1ccc(COC(Cn2ccnc2)c2ccc(Cl)cc2Cl)c(Cl)c1 (stereo unspecified) [MICONAZOLE]
[1]
  MIC: 6.25 µg/mL (≈ 15 µM)
[5]
  MIC: 25 µg/mL (≈ 60.1 µM)

## O=C(CN1C(=O)S/C(=C\c2sc(Cl)nc2Cl)C1=O)c1ccc([N+](=O)[O-])cc1
[1]
  MIC: 12.5 µg/mL (≈ 28.1 µM)
[2]
  MIC: 12.5 µg/mL (≈ 28.1 µM)
[3]
  MIC: 12.5 µg/mL (≈ 28.1 µM)
[4]
  MIC: 25 µg/mL (≈ 56.3 µM)
[5]
  MIC: 6.25 µg/mL (≈ 14.1 µM)

## O=C(CN1C(=O)S/C(=C/c2sc(Cl)nc2Cl)C1=O)c1ccc(Cl)cc1
[1]
  MIC: 12.5 µg/mL (≈ 28.8 µM)
[2]
  MIC: 6.25 µg/mL (≈ 14.4 µM)
[3]
  MIC: 12.5 µg/mL (≈ 28.8 µM)
[4]
  MIC: 50 µg/mL (≈ 115 µM)
[5]
  MIC: 6.25 µg/mL (≈ 14.4 µM)

## O=C(CN1C(=O)S/C(=C\c2sc(Cl)nc2Cl)C1=O)c1ccc(Cl)cc1Cl
[1]
  MIC: 12.5 µg/mL (≈ 26.7 µM)
[2]
  MIC: 12.5 µg/mL (≈ 26.7 µM)
[3]
  MIC: 12.5 µg/mL (≈ 26.7 µM)
[4]
  MIC: 25 µg/mL (≈ 53.4 µM)
[5]
  MIC: 12.5 µg/mL (≈ 26.7 µM)

## CC1(C)S[C@@H]2[C@H](NC(=O)[C@H](N)c3ccccc3)C(=O)N2[C@H]1C(=O)O [AMPICILLIN]
[1]
  MIC: 1.56 µg/mL (≈ 4.46 µM)
[2]
  MIC: 1.56 µg/mL (≈ 4.46 µM)
[3]
  MIC: 6.25 µg/mL (≈ 17.9 µM)
[4]
  MIC: 25 µg/mL (≈ 71.5 µM)

## O=C(CN1C(=O)S/C(=C\c2sc(Cl)nc2Cl)C1=O)c1ccccc1
[1]
  MIC: 6.25 µg/mL (≈ 15.7 µM)
[2]
  MIC: 6.25 µg/mL (≈ 15.7 µM)
[3]
  MIC: 6.25 µg/mL (≈ 15.7 µM)
[4]
  MIC: 25 µg/mL (≈ 62.6 µM)
[5]
  MIC: 12.5 µg/mL (≈ 31.3 µM)

## O=C1S/C(=C\c2sc(Cl)nc2Cl)C(=O)N1Cc1ccc(F)cc1
[1]
  MIC: 6.25 µg/mL (≈ 16.1 µM)
[2]
  MIC: 6.25 µg/mL (≈ 16.1 µM)
[3]
  MIC: 6.25 µg/mL (≈ 16.1 µM)
[4]
  MIC: 25 µg/mL (≈ 64.2 µM)
[5]
  MIC: 12.5 µg/mL (≈ 32.1 µM)

## O=C1S/C(=C\c2sc(Cl)nc2Cl)C(=O)N1Cc1ccc(Cl)cc1Cl
[1]
  MIC: 12.5 µg/mL (≈ 28.4 µM)
[2]
  MIC: 12.5 µg/mL (≈ 28.4 µM)
[3]
  MIC: 12.5 µg/mL (≈ 28.4 µM)
[4]
  MIC: 25 µg/mL (≈ 56.8 µM)
[5]
  MIC: 6.25 µg/mL (≈ 14.2 µM)

## O=C1S/C(=C\c2sc(Cl)nc2Cl)C(=O)N1Cc1ccc(Br)cc1
[1]
  MIC: 12.5 µg/mL (≈ 27.8 µM)
[2]
  MIC: 6.25 µg/mL (≈ 13.9 µM)
[3]
  MIC: 6.25 µg/mL (≈ 13.9 µM)
[4]
  MIC: 25 µg/mL (≈ 55.5 µM)
[5]
  MIC: 6.25 µg/mL (≈ 13.9 µM)

## O=C(CN1C(=O)S/C(=C\c2sc(Cl)nc2Cl)C1=O)c1ccc(Br)cc1
[1]
  MIC: 6.25 µg/mL (≈ 13.1 µM)
[2]
  MIC: 12.5 µg/mL (≈ 26.1 µM)
[3]
  MIC: 12.5 µg/mL (≈ 26.1 µM)
[4]
  MIC: 6.25 µg/mL (≈ 13.1 µM)
[5]
  MIC: 6.25 µg/mL (≈ 13.1 µM)

## O=C1S/C(=C\c2sc(Cl)nc2Cl)C(=O)N1Cc1ccc(Cl)cc1
[1]
  MIC: 6.25 µg/mL (≈ 15.4 µM)
[2]
  MIC: 6.25 µg/mL (≈ 15.4 µM)
[3]
  MIC: 6.25 µg/mL (≈ 15.4 µM)
[4]
  MIC: 25 µg/mL (≈ 61.6 µM)
[5]
  MIC: 6.25 µg/mL (≈ 15.4 µM)

## O=C1S/C(=C\c2sc(Cl)nc2Cl)C(=O)N1Cc1ccc([N+](=O)[O-])cc1
[1]
  MIC: 6.25 µg/mL (≈ 15 µM)
[2]
  MIC: 12.5 µg/mL (≈ 30 µM)
[3]
  MIC: 6.25 µg/mL (≈ 15 µM)
[4]
  MIC: 25 µg/mL (≈ 60.1 µM)
[5]
  MIC: 12.5 µg/mL (≈ 30 µM)

## O=C(CN1C(=O)S/C(=C\c2sc(Cl)nc2Cl)C1=O)c1ccc(Cl)cc1
[1]
  MIC: 6.25 µg/mL (≈ 14.4 µM)
[2]
  MIC: 6.25 µg/mL (≈ 14.4 µM)
[3]
  MIC: 6.25 µg/mL (≈ 14.4 µM)
[4]
  MIC: 25 µg/mL (≈ 57.6 µM)
[5]
  MIC: 6.25 µg/mL (≈ 14.4 µM)

## O=C1S/C(=C\c2sc(Cl)nc2Cl)C(=O)N1Cc1ccccc1
[1]
  MIC: 6.25 µg/mL (≈ 16.8 µM)
[2]
  MIC: 12.5 µg/mL (≈ 33.7 µM)
[3]
  MIC: 12.5 µg/mL (≈ 33.7 µM)
[4]
  MIC: 25 µg/mL (≈ 67.3 µM)
[5]
  MIC: 6.25 µg/mL (≈ 16.8 µM)

From ChEMBL document CHEMBL1143753, “Synthesis and antimicrobial activity of some new thiazolyl thiazolidine-2,4-dione derivatives” (2007)
